Laboratory results reported in ChEMBL document CHEMBL1157948, “Triterpenoids from the resin of Styrax tonkinensis and their antiproliferative and differentiation effects in human leukemia HL-60 cells” (2006).

Key:
Type in all cases: functional
HL-60 [1] = assay: Growth inhibition of human HL60 cells after 3 days by trypan blue method
Summary of the method: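 HL-60 cells grown in RPMI-1640 with 10% heat-inactivated FBS, 1 mM L-glutamine, penicillin/streptomycin. Log-phase cells seeded at 1 × 10⁵ cells/mL and exposed to a range of concentrations for 3 days, in triplicate. Total cells counted on a hemocytometer, with trypan blue marking nonviable cells. Growth inhibition taken relative to untreated control; IG₅₀ from regression of concentration-response data; mean ± SE of three independent experiments.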

HL-60 [2] = assay: Induction of cell differentiation of human HL60 cells after 3 days by NBT reduction method; design: concentration or dose not given beside the values
Summary of the method: (§1)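 HL-60 cells in RPMI-1640 with 10% heat-inactivated FBS, seeded at 1 × 10⁵ cells/mL in log phase and treated 3 days at nontoxic concentrations. Differentiation scored by NBT reduction as percentage of NBT-positive cells among 200 counted; mean ± SE of three independent experiments.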

HL-60 [3] = assay: Induction of cell differentiation of human HL60 cells at 100 uM after 3 days by NBT reduction method; summary of the method: as §1

Structure (SMILES)	IG50 (HL-60 [1])	Activity (HL-60 [2])	Activity (HL-60 [3])
CC1(C)CC[C@]2(C(=O)O)CC[C@]3(C)C(=CC[C@@H]4[C@@]5(C)CCC(=O)C(C)(C)[C@@H]5[C@H](O)C[C@]43C)[C@@H]2C1	14.2 µM	<10%	–
CC1(C)CC[C@]2(C(=O)O)CC[C@]3(C)C(=CC[C@@H]4[C@@]5(C)CCC(=O)C(C)(C)[C@@H]5CC[C@]43C)[C@@H]2[C@@H]1O	41 µM	<10%	–
CC1(C)CC[C@]2(C(=O)O)CC[C@]3(C)C(=CC(=O)[C@@H]4[C@@]5(C)CC[C@H](O)C(C)(C)[C@@H]5[C@H](O)C[C@]43C)[C@@H]2C1	99.4 µM	–	44%
CC1(C)CC[C@]23CC[C@]4(C)[C@@H](C(=O)C[C@@H]5[C@@]6(C)CC[C@H](O)C(C)(C)[C@@H]6CC[C@]54C)[C@@H]2[C@H]1OC3=O	51.2 µM	<10%	–
CC1(C)CC[C@@]23CC[C@]4(C)[C@@](OC2=O)([C@@H]3C1)[C@H]1O[C@H]1[C@@H]1[C@@]2(C)CCC(=O)C(C)(C)[C@@H]2[C@H](O)C[C@]14C	41.8 µM	<10%	–
CC1(C)CC[C@@]23CC[C@]4(C)[C@@](OC2=O)([C@@H]3C1)[C@H]1O[C@H]1[C@@H]1[C@@]2(C)CC[C@H](O)C(C)(C)[C@@H]2[C@H](O)C[C@]14C	27.5 µM	<10%	–
CC1(C)CC[C@]2(C(=O)O)CC[C@]3(C)C(=CC[C@@H]4[C@@]5(C)CC[C@H](O)C(C)(C)[C@@H]5CC[C@]43C)[C@@H]2C1 [OLEANOLIC_ACID]	8.9 µM	<10%	–
CC1(C)CC[C@]2(C(=O)O)CC[C@]3(C)C(=CC[C@@H]4[C@@]5(C)CC[C@H](O)C(C)(C)[C@@H]5CC[C@]43C)[C@@H]2[C@@H]1O [SIARESINOLIC ACID]	29 µM	<10%	–
CC1(C)CC[C@]2(C(=O)O)CC[C@]3(C)C(=CC[C@@H]4[C@@]5(C)CC[C@H](O)C(C)(C)[C@@H]5[C@H](O)C[C@]43C)[C@@H]2C1 [SUMARESINOLIC ACID]	30.2 µM	<10%	–
